Assay results as given in ChEMBL document CHEMBL2046351, “Discovery of cyclic sulfone hydroxyethylamines as potent and selective β-site APP-cleaving enzyme 1 (BACE1) inhibitors: structure-based design and in vivo reduction of amyloid β-peptides” (J Med Chem, 2012).

How the values were obtained:
[1] = test system: MDR1 (human); assay: Apparent permeability across MDCK cells expressing human MDR1 at 5 uM after 2 hrs by LC-MS analysis; format: ADME, cell-based, Canis lupus familiaris; conditions: dog
Procedure, shortened: (§1)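 MDCK cells retrovirally transduced with human MDR1, seeded on transwells ≥3 days; bidirectional transport at 5 μM, 2 h, 37 °C, LC/MS quantitation. Papp = (dQ/dt)/(A·C0), A 0.11 cm2; ER = Papp B>A / Papp A>B. Means of at least three experiments.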

[2] = biological target: Beta-secretase 1 (Homo sapiens, UniProt P56817)
Beta-secretase 1, sequence (P56817 whole entry): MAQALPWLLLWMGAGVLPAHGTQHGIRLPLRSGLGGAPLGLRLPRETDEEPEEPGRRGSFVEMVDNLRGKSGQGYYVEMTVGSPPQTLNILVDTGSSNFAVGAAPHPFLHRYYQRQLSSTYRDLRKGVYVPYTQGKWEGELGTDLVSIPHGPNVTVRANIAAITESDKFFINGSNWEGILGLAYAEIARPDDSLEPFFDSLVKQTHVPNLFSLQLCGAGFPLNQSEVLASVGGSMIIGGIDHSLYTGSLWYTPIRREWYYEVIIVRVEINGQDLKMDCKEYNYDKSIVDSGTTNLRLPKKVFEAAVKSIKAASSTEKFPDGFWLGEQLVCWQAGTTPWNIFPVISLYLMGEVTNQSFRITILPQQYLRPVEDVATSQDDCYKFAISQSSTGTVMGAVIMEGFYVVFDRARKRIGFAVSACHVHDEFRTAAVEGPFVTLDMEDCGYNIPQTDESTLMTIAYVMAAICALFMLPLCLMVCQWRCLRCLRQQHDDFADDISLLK

[3] = test system: MDR1 (human); assay: Efflux ratio of permeability from basolateral to apical over apical to basolateral side of MDCK cells expressing human MDR1 at 5 uM after 2 hrs by LC/MS analysis; format: ADME, cell-based, Canis lupus familiaris; conditions: dog; procedure, shortened: as §1
[4] = biological target: Cathepsin D (Homo sapiens, UniProt P07339); assay: Inhibition of human recombinant CatD using Mca-GKPILFFRLK(DNP)-dR-NH2 as substrate after 1 hr by fluorescence analysis
Cathepsin D, sequence (P07339 65-162 limits assumed): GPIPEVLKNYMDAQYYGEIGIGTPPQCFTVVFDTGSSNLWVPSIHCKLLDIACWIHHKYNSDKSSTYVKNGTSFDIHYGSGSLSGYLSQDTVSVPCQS
Cathepsin D, sequence (P07339 169-412 limits assumed): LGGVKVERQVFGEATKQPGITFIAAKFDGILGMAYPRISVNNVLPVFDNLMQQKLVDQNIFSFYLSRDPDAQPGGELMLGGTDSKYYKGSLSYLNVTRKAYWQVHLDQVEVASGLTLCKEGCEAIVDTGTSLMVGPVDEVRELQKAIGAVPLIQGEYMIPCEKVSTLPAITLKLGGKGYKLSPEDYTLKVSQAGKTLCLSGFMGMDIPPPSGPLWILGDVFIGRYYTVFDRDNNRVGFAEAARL

Papp at 2 h, 5 µM [1]	IC50 [2]	efflux ratio at 2 h, 5 µM [3]	IC50 [4]	SMILES
12 ×10⁻⁶ cm/s	75 nM	4	2400 nM	CC(C)(C)c1cccc(CN[C@H]2CS(=O)(=O)C[C@@H](Cc3cc(F)c(N)c(OCCC(F)(F)F)c3)[C@@H]2O)c1
14 ×10⁻⁶ cm/s	120 nM	27	540 nM	CC(C)(C)c1cccc(CN[C@H]2CS(=O)(=O)C[C@@H](Cc3cc(O)c(N)c(F)c3)[C@@H]2O)c1
16 ×10⁻⁶ cm/s	94 nM	3	1740 nM	CC(C)(C)c1cccc(CN[C@H]2CS(=O)(=O)C[C@@H](Cc3cc(F)c(N)c(C4CC4)c3)[C@@H]2O)c1
30 ×10⁻⁶ cm/s	220 nM	49	1630 nM	CCCc1n[nH]c2ccc(C[C@@H]3CS(=O)(=O)C[C@H](NCc4cccc(C(C)(C)C)c4)[C@H]3O)cc12 (racemic)
3 ×10⁻⁶ cm/s	150 nM	2	510 nM	CC(C)(C)c1cccc(CN[C@H]2CS(=O)(=O)C[C@@H](Cc3cc(F)c(N)c(-c4ccoc4)c3)[C@@H]2O)c1
15 ×10⁻⁶ cm/s	130 nM	2	7990 nM	CC(C)(C)c1cccc(CN[C@H]2CS(=O)(=O)C[C@@H](Cc3ccc(N)c(OC(F)(F)F)c3)[C@@H]2O)c1 (racemic)
14 ×10⁻⁶ cm/s	43 nM	3	2220 nM	CC(C)Oc1cc(C[C@@H]2CS(=O)(=O)C[C@H](NCc3cccc(C(C)(C)C)c3)[C@H]2O)cc(F)c1N
17.4 ×10⁻⁶ cm/s	1620 nM	16	> 10000 nM	CC(C)(C)c1cccc(CN[C@H]2CS(=O)(=O)C[C@@H](Cc3ccc(N)nc3)[C@@H]2O)c1 (racemic)
20 ×10⁻⁶ cm/s	28 nM	17	600 nM	CC(C)(C)c1cccc(CN[C@H]2CS(=O)(=O)C[C@@H](Cc3cc(F)c(N)c(-c4cc[nH]n4)c3)[C@@H]2O)c1 (racemic)
–	200 nM	–	2480 nM	CCc1c[nH]c2ccc(C[C@@H]3CS(=O)(=O)C[C@H](NCc4cccc(C(C)(C)C)c4)[C@H]3O)cc12 (racemic)
23 ×10⁻⁶ cm/s	1450 nM	11	3750 nM	CC(C)(C)c1cccc(CN[C@H]2CS(=O)(=O)C[C@@H](Cc3ccc4[nH]ncc4c3)[C@@H]2O)c1 (racemic)
10 ×10⁻⁶ cm/s	3 nM	5	480 nM	C[C@@H](Oc1cc(C[C@@H]2CS(=O)(=O)C[C@H](NCc3cccc(C(C)(C)C)c3)[C@H]2O)cc(F)c1N)C(F)(F)F
6 ×10⁻⁶ cm/s	11 nM	3	390 nM	CC(C)(C)c1cccc(CN[C@H]2CS(=O)(=O)C[C@@H](Cc3cc(F)c(N)c(OC4CCC4)c3)[C@@H]2O)c1
6 ×10⁻⁶ cm/s	–	–	> 10000 nM	CN(C)CC(=O)Nc1ccc(C[C@@H]2CS(=O)(=O)C[C@H](NCc3cccc(C(C)(C)C)c3)[C@H]2O)cc1F
7 ×10⁻⁶ cm/s	130 nM	2	1390 nM	CCCc1cc(C[C@@H]2CS(=O)(=O)C[C@H](NCc3cccc(C(C)(C)C)c3)[C@H]2O)cc(F)c1N
23 ×10⁻⁶ cm/s	870 nM	2	2000 nM	CCc1cc(C[C@@H]2CS(=O)(=O)C[C@H](NCc3cccc(C(C)(C)C)c3)[C@H]2O)cc(F)c1N
2 ×10⁻⁶ cm/s	79 nM	2	360 nM	CC(C)(C)c1cccc(CN[C@H]2CS(=O)(=O)C[C@@H](Cc3cc(F)c(N)c(-c4ccco4)c3)[C@@H]2O)c1

Papp at 2 h, 5 µM [1]	IC50 [2]	efflux ratio at 2 h, 5 µM [3]	IC50 [4]	SMILES
12 ×10⁻⁶ cm/s	–	–	250 nM	COCCOC[C@@H](Oc1cc(C[C@@H]2CS(=O)(=O)C[C@H](NCc3cccc(C(C)(C)C)c3)[C@H]2O)cc(F)c1N)C(F)(F)F
11 ×10⁻⁶ cm/s	130 nM	3	980 nM	CC(C)(C)c1cccc(CN[C@H]2CS(=O)(=O)C[C@@H](Cc3cc(F)c(N)c(CCC(F)(F)F)c3)[C@@H]2O)c1
23 ×10⁻⁶ cm/s	36 nM	3	4370 nM	CC(C)(C)c1cccc(CN[C@H]2CS(=O)(=O)C[C@@H](Cc3ccc(N)c(OCC(F)(F)F)c3)[C@@H]2O)c1
6 ×10⁻⁶ cm/s	560 nM	3	80 nM	CC(C)(C)c1cccc(CN[C@H]2CS(=O)(=O)C[C@@H](Cc3cc(F)c4c(c3)C3(CCC3)CN4)[C@@H]2O)c1 (racemic)
13 ×10⁻⁶ cm/s	> 10000 nM	17	> 10000 nM	Nc1c(F)cc(C[C@@H]2CS(=O)(=O)C[C@H](N)[C@H]2O)cc1OC(C(F)(F)F)C(F)(F)F
25 ×10⁻⁶ cm/s	–	–	3980 nM	COCCOc1cc(C[C@@H]2CS(=O)(=O)C[C@H](NCc3cccc(C(C)(C)C)c3)[C@H]2O)cc(F)c1N
10 ×10⁻⁶ cm/s	2750 nM	3	5530 nM	CC(C)(C)c1cccc(CN[C@H]2CS(=O)(=O)C[C@@H](Cc3ccc4[nH]ccc4c3)[C@@H]2O)c1 (racemic)
–	> 10000 nM	4	3710 nM	CC(C)(C)O[C@H]1C[C@@H]1CN[C@H]1CS(=O)(=O)C[C@@H](Cc2cc(F)c(N)c(OC(C(F)(F)F)C(F)(F)F)c2)[C@@H]1O (mixture of isomers)
–	–	–	3530 nM	CC(C)(C)c1cccc(CN[C@H]2CS(=O)(=O)C[C@@H](Cc3cc(F)c4c(c3)C3(CCC(F)(F)CC3)CN4)[C@@H]2O)c1 (racemic)
6 ×10⁻⁶ cm/s	–	8	1220 nM	CC(C)(C)c1cccc(CN[C@H]2CS(=O)(=O)C[C@@H](Cc3ccc4[nH]cc(CC(F)F)c4c3)[C@@H]2O)c1 (racemic)
13 ×10⁻⁶ cm/s	–	–	> 10000 nM	CCc1cc(C[C@@H]2CS(=O)(=O)C[C@H](NCc3cccc(C(C)(C)C)c3)[C@H]2O)cc(F)c1NC(=O)CN(C)C
13 ×10⁻⁶ cm/s	–	–	1050 nM	CC(C)(C)c1cccc(CN[C@H]2CS(=O)(=O)C[C@@H](Cc3cc(F)c(N)c(C[C@H](O)C(F)(F)F)c3)[C@@H]2O)c1
8 ×10⁻⁶ cm/s	–	–	1230 nM	CCOC[C@H](Oc1cc(C[C@@H]2CS(=O)(=O)C[C@H](NCc3cccc(C(C)(C)C)c3)[C@H]2O)cc(F)c1N)C(F)(F)F
28 ×10⁻⁶ cm/s	–	4	4160 nM	CC(F)(F)c1cccc(CN[C@H]2CS(=O)(=O)C[C@@H](Cc3cc(F)c(N)c(Br)c3)[C@@H]2O)c1
9 ×10⁻⁶ cm/s	–	–	1140 nM	CO[C@@H](Cc1cc(C[C@@H]2CS(=O)(=O)C[C@H](NCc3cccc(C(C)(C)C)c3)[C@H]2O)cc(F)c1N)C(F)(F)F
11 ×10⁻⁶ cm/s	–	–	230 nM	CCOC[C@@H](Oc1cc(C[C@@H]2CS(=O)(=O)C[C@H](NCc3cccc(C(C)(C)C)c3)[C@H]2O)cc(F)c1N)C(F)(F)F
23 ×10⁻⁶ cm/s	–	–	1150 nM	CC(C)(C)c1cccc(CN[C@H]2CS(=O)(=O)C[C@@H](Cc3cc(F)c(N)c(OC4COC4)c3)[C@@H]2O)c1
